Assay results from article PMC6544545 (Nature microbiology, 2018).

What was measured:
[1] = system: 60 antibiotic-resistant Escherichia coli strains; format: cell-based
[2] = system: E. coli mutant strains; experiment: Relative MIC measurement of mutant and evolved strains; format: cell-based, Escherichia coli
[3] = system: antibiotic-resistant bacteria; experiment: Antibiotic MIC in the presence of subinhibitory PGLA; format: cell-based, Escherichia coli; details: tetracycline (TET) resistant strain; ½ MIC PGLA (MIC against the wild-type)
Outline: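 Each level was tested alone and alongside MIC determination of the antibiotic the strain was adapted to. Growth with peptide alone was scored as growth rate.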

[4] = system: E. coli K12 wild-type and antibiotic-resistant strains; experiment: Antibiotic-PGLA combination screen; format: cell-based, Escherichia coli; details: Loewe additivity, EC90%
Outline: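 E. coli K12 BW25113 wild-type and 21 strains adapted to one of 10 antibiotics were tested. Single agents ran as 1.6-fold 8-step dilutions spanning 10.5x below to 2.6x above each strain's MIC, plus dilution series at 7 antibiotic:peptide ratios (7:1 to 1:7). Wells received 5×10^4 cells from overnight culture, then 24 h at 30°C, 300 rpm, OD600. Expected (Loewe) and measured EC90% gave CIr per ratio; CI is the mean of the 7 CIr values.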

[5] = system: wild-type E. coli; experiment: Experimental evolution of resistance followed by MIC measurement; format: cell-based, Escherichia coli
[6] = system: CAP18-resistant bacteria; experiment: Susceptibility of CAP18-resistant evolved bacteria to antibiotics; format: cell-based; details: preliminary results
[7] = system: antibiotic-resistant E. coli strains; experiment: Membrane integrity measurement; format: cell-based, Escherichia coli; details: sensitive strains could not grow on medium with 6% bile acid
Outline: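 Bile acid sensitivity came from the high-throughput screen in MS medium. About 103 bacteria/ml were pin-inoculated and grown 24 h at 30°C, 300 rpm, with OD600 read once. Resistant strains ran in 4 replicates and wild-type in 12 on the same plate, and growth arrest was scored per well. Strains unable to grow with 6% bile acid were grouped as sensitive.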

bactenecin 5 (RFRPPIRRPPIRPPFYPPFRPPIRPPIFPPIRPPFRPPLGPFP; Bactenecin-5; UniProt P19660 131-173, looked up) [BAC5]
interaction of tobramycin-resistant strains with the peptide ([1]; tobramycin-resistant E. coli strains): cross-resistance rather than collateral sensitivity

Peptide Glycine-Leucine Amide [PGLA]
susceptibility of the marR single point mutant (marR*) ([2]; marR mutation in E. coli BW25113 or E. coli ATCC 25922): collateral sensitivity | growth rate reduction by the peptide applied alone [3]: 40% | interaction of PGLA with tetracycline (TET), wild-type strain ([4]; E. coli K12 wild-type, 0.86<CI<1.14 no interaction): no interaction | interaction of PGLA with tetracycline (TET), tetracycline-resistant strain TET3 ([4]; TET3, CI≤0.86 synergism): strong synergism | evolution of resistance to the peptide ([5]; laboratory evolution, 160 generations): marginal | cross-resistance between PGLA and ciprofloxacin or tetracycline in evolved lines ([5]; laboratory-evolved lines): no substantial cross-resistance

cecropin P1 [CP1]
collateral sensitivity of antibiotic-resistant strains towards the peptide ([1]; 60 laboratory-evolved antibiotic-resistant E. coli strains): rarely show collateral sensitivity

O=C1CN(/N=C/c2ccc([N+](=O)[O-])o2)C(=O)N1 [nitrofurantoin]
effect of ompC loss-of function mutation on susceptibility ([2]; ompC mutation inserted into wild-type E. coli): conferred resistance

rabbit 18-kDa cationic antimicrobial protein [CAP18]
consequence of evolving resistance to the peptide [6]: collateral sensitivity to several conventional antibiotics

bile acid
percentage of antibiotic-resistant strains more susceptible than the wild-type [7]: 75%
